In ChEMBL document CHEMBL1773060, “Two-step synthesis of novel, bioactive derivatives of the ubiquitous cofactor nicotinamide adenine dinucleotide (NAD)” (J Med Chem, 2011) one finds inhibition and Activity data, which are given here for 9 compounds.

Assay [1] has as its target T1, NAD-dependent protein deacetylase sirtuin-1 (Homo sapiens) (UniProt Q96EB6).
T1 sequence (whole entry): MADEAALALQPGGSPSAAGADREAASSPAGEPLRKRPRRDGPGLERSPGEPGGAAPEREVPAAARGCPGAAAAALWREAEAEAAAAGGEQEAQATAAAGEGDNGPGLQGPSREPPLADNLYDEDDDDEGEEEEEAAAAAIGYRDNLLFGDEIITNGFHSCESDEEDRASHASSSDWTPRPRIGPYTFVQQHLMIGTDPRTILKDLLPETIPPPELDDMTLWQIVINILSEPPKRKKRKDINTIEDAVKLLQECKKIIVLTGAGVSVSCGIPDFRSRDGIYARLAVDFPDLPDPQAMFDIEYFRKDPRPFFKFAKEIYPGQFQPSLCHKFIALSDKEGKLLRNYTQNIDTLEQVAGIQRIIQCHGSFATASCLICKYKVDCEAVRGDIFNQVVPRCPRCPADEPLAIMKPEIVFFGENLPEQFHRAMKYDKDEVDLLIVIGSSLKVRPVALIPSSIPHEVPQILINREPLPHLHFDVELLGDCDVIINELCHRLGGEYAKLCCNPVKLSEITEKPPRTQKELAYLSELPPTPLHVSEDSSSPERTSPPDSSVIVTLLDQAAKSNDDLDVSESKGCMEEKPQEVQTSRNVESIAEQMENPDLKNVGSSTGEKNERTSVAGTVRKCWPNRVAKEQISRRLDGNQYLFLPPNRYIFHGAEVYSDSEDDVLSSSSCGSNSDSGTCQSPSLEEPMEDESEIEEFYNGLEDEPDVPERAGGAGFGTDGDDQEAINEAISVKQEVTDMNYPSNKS
In words: Inhibition of human recombinant GST-tagged SIRT1 at 50 uM after 4 hrs by homogeneous fluorescent deacetylase assay.

The target of assay [2] is T2, NAD-dependent protein deacetylase sirtuin-2 (Homo sapiens) (UniProt Q8IXJ6).
T2 sequence (whole entry): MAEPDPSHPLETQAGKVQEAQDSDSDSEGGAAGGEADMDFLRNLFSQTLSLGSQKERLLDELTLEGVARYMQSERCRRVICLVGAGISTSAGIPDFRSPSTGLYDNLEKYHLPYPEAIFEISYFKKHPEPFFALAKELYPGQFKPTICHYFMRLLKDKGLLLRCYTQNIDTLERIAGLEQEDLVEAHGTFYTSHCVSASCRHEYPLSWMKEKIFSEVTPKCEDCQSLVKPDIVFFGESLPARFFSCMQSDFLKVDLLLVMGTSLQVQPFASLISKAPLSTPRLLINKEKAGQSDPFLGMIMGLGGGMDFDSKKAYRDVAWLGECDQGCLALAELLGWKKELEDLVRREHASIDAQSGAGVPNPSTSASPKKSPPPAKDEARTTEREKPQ
The assay is described as follows: Inhibition of human recombinant N-terminally His6-tagged SIRT2 at 50 uM after 4 hrs by homogeneous fluorescent deacetylase assay.

Assay [3] concerns the target T1, NAD-dependent protein deacetylase sirtuin-1 (Homo sapiens). In words: Activity at human recombinant GST-tagged SIRT1 assessed as conversion of acetyllysine substrate to 7-amino-4-methylcoumarin at 500 uM by fluorescence-based assay.
Assay [4] addresses T2, NAD-dependent protein deacetylase sirtuin-2 (Homo sapiens). In words: Activity at human recombinant GST-tagged SIRT2 assessed as conversion of […] at 500 uM by fluorescence-based assay. To be noted: in the assay text read “His6-tagged” for “GST-tagged”. The gist of the method: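 Analogues, with NAD for comparison, were supplied at 500 μM as cosubstrate in place of NAD, in 8.3% (v/v) DMSO. Reaction used Z-(Ac)Lys-AMC (10.5 μM), 4 h at 37 °C. Trypsin/nicotinamide development followed, then fluorescence at ex 390/em 460 nm. Conversion compared against a blank without cofactor.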

Calls of active or inactive are those of the source. The calls are words filed in the database; no cut-off is given here.

As to `NC(=O)c1ccc[n+]([C@@H]2O[C@H](COP(=O)([O-])OP(=O)(O)OC[C@H]3O[C@@H](n4c(-c5ccc(Cl)cc5)nc5c(N)ncnc54)[C@H](O)[C@@H]3O)[C@@H](O)[C@H]2O)c1`, the inhibition – broadly, how much of the control response was suppressed – in assay [1] amounted to 30%.
Take `Nc1ncnc2c1nc(Br)n2[C@@H]1O[C@H](COP(=O)(O)O)[C@@H](O)[C@H]1O`: the inhibition in assay [1] and in assay [2] was less than 10% in each case.
For the compound `Nc1ncnc2c1nc(Br)n2[C@@H]1O[C@H](CO)[C@@H](O)[C@H]1O`, the figures for the inhibition in assay [1] and in assay [2] were less than 10% and 16%, respectively.
As to `NC(=O)c1ccc[n+]([C@@H]2O[C@H](COP(=O)([O-])OP(=O)(O)OC[C@H]3O[C@@H](n4c(Br)nc5c(N)ncnc54)[C@H](O)[C@@H]3O)[C@@H](O)[C@H]2O)c1`, the inhibition in assay [1] was determined as 31%.
For the compound `NC(=O)c1ccc[n+]([C@@H]2O[C@H](COP(=O)([O-])OP(=O)(O)OC[C@H]3O[C@@H](n4c(-c5ccccc5)nc5c(N)ncnc54)[C@H](O)[C@@H]3O)[C@@H](O)[C@H]2O)c1`, the outcome in assay [3] and in assay [4] was Active. The inhibition in assay [1] was 17%.
For `NC(=O)c1ccc[n+]([C@@H]2O[C@H](COP(=O)([O-])OP(=O)(O)OC[C@H]3O[C@@H](n4c(-c5ccco5)nc5c(N)ncnc54)[C@H](O)[C@@H]3O)[C@@H](O)[C@H]2O)c1`, the inhibition in assay [1] was 16%; in assay [2] it was 35%.
In the case of `COc1ccc(-c2nc3c(N)ncnc3n2[C@@H]2O[C@H](COP(=O)(O)OP(=O)([O-])OC[C@H]3O[C@@H]([n+]4cccc(C(N)=O)c4)[C@H](O)[C@@H]3O)[C@@H](O)[C@H]2O)cc1`, the inhibition in assay [1] stood at 18%.
Consider `Nc1ncnc2c1nc(-c1ccccc1)n2[C@@H]1O[C@H](CO)[C@@H](O)[C@H]1O`, for which the inhibition in assay [1] and in assay [2] was less than 10% throughout.
`Cc1ccc(-c2nc3c(N)ncnc3n2[C@@H]2O[C@H](COP(=O)(O)OP(=O)([O-])OC[C@H]3O[C@@H]([n+]4cccc(C(N)=O)c4)[C@H](O)[C@@H]3O)[C@@H](O)[C@H]2O)cc1`: the inhibition in assay [1] was 20%.
